Reference: BindingDB's records for doi:10.1016/j.bmc.2014.09.055 (University of Arizona, 2014)
pEC50: −log10 of the molar value.

Target: Melanocortin receptor 4 (Homo sapiens, UniProt P32245)
Assay: Displacement of Eu-DTPA-NDP-a-MSH chelate from human melanocortin-4 receptor expressed in HEK293 cells after 1 hr by competitive DELFIA assay
Summary of the method: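 HEK293 cells stably carrying hMC4R (pcDNA3.1) were grown in DMEM plus 10% FBS, seeded at 12,000 cells/well and cultured 3 days. Whole cells were competed with unlabeled ligand against 10 nM (final) Eu-DTPA-NDP-α-MSH in binding medium (DMEM, 1 mM 1,10-phenanthroline, bacitracin, leupeptin, 0.3% BSA) for 1 h at 37 °C, in quadruplicate. EC50 and Hill slope came from variable-slope sigmoidal fits.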

Melanocortin receptor 4, sequence (P32245 whole entry): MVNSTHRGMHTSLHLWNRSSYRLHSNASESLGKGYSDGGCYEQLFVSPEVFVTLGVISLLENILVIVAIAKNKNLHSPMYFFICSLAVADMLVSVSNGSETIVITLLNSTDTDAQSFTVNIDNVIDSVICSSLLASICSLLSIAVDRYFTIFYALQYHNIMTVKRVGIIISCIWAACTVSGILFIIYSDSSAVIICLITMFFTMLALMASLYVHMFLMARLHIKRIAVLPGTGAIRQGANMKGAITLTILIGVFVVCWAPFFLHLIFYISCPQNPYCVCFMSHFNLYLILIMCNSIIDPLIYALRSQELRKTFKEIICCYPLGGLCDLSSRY

## CCCC[C@H](NC(=O)CNC(=O)[C@@H]1CCCN1C(=O)CNC(=O)[C@@H]1CCCN1C(=O)CNC(=O)[C@@H]1CCCN1C(=O)CNC(=O)[C@@H]1CCCN1C(=O)CNC(=O)[C@@H]1CCCN1C(=O)CNC(=O)[C@@H]1CCCN1C(=O)CNC(=O)[C@@H]1CCCN1C(=O)CNC(=O)[C@@H]1CCCN1C(=O)CNC(=O)[C@@H]1CCCN1C(=O)CNC(=O)[C@@H]1CCCN1C(=O)CNC(=O)[C@@H]1CCCN1C(=O)CNC(=O)[C@@H]1CCCN1C(=O)[C@H](Cc1c[nH]c2ccccc12)NC(=O)[C@H](CCCNC(=N)N)NC(=O)[C@@H](Cc1ccccc1)NC(=O)[C@H](Cc1cnc[nH]1)NC(=O)[C@H](CCC(=O)O)NC(=O)[C@H](CC(C)C)NC(=O)[C@H](CO)NC(C)=O)C(=O)N[C@H]1CC(=O)NCCCC[C@@H](C(N)=O)NC(=O)[C@H](Cc2c[nH]c3ccccc23)NC(=O)[C@H](CCCNC(=N)N)NC(=O)[C@@H](Cc2ccc3ccccc3c2)NC(=O)[C@H](Cc2cnc[nH]2)NC1=O
  pEC50: 8.80

## CCCC[C@H](NC(=O)COCC(=O)NCCCOCCOCCOCCCNC(=O)COCC(=O)NCCCOCCOCCOCCCNC(=O)[C@H](Cc1c[nH]c2ccccc12)NC(=O)[C@H](CCCNC(=N)N)NC(=O)[C@@H](Cc1ccccc1)NC(=O)[C@H](Cc1cnc[nH]1)NC(=O)[C@H](CCC(=O)O)NC(=O)[C@H](CC(C)C)NC(=O)[C@H](CO)NC(C)=O)C(=O)N[C@H]1CC(=O)NCCCC[C@@H](C(N)=O)NC(=O)[C@H](Cc2c[nH]c3ccccc23)NC(=O)[C@H](CCCNC(=N)N)NC(=O)[C@@H](Cc2ccc3ccccc3c2)NC(=O)[C@H](Cc2cnc[nH]2)NC1=O
  pEC50: 8.77
